T cruzi growth-1 = blocks T. cruzi growth in NIH3T3 culture; T. cruzi beta-gal in NIH3T3, GalScreen luminescence, 90 h; AID 624255; inhibition, % at 8.34 µM; 77,000 tested, 5.9% active;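 active means mean inhibition above about 93%, with at least 55% of replicates each passing it, limit read from the data, passing the limit was not always enough; inconclusive means only one of those two conditions holds; inactive means neither condition holds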
KDM4C inh = inhibitors of human demethylase GASC-1 KDM4C | 96,000 tested, 0.15% active | inhibition, % at 12.5 µM | AID 720574 | GST-KDM4C 2-372, H3K9me3 peptide, LANCE TR-FRET;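 active means mean replicate inhibition above about 25%, with at least 55% of replicates also reaching it, limit read from the data, passing the limit was not always enough; inconclusive means only one of those two conditions met; inactive means neither condition met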
Target sequence (Q9H3R0 2-372 limits assumed): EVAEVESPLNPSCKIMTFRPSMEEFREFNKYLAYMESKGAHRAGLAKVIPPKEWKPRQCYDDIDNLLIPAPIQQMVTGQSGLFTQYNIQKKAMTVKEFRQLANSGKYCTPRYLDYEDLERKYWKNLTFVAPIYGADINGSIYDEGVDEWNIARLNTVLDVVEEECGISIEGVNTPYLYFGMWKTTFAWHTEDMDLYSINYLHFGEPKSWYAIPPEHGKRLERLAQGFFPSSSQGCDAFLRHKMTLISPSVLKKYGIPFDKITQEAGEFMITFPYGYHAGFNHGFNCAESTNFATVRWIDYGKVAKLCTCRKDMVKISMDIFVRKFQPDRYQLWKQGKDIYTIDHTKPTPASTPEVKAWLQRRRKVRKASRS
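material = GST-tagged GASC-1 (JMJD2C) catalytic fragment, aa 2-372 | amount = enzyme final amount 10 nM | medium = HEPES buffer, pH 7.5, plus ascorbate | also added = H3K9me3 peptide substrate, Fe(II), 2-oxoglutarate | dosing = single dose | times = 30 min demethylation and 1 h detection at room temperature | detection = LANCE TR-FRET | read-out basis = Fall in 671/618 emission ratio as inhibition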
IDH1 mut inh = blocks human IDH1 R132H reductase activity; diaphorase/resazurin fluorescence, 60 min; inhibition, % at 10 µM; 70,000 tested, 0.18% active; AID 624101; in the data active means inhibition above about 34%; inconclusive means no clear call, values can overlap the other calls; inactive means below about 11%;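 further: 0% = DMSO and 100% = no enzyme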
T cruzi growth-2 = inhibitors of T. cruzi proliferation | shares compounds with T cruzi growth-1 | T. cruzi beta-gal in NIH3T3, GalScreen luminescence, 90 h | inhibition, % at 8.35 µM | 5,600 tested, 72% active | AID 651739;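 active means mean replicate inhibition above about 95% and at least 55% of replicates individually reaching it, limit read from the data; inconclusive means only one of the two criteria is met; inactive means neither criterion is met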
T cruzi growth-3 = inhibitors of T. cruzi proliferation. shares compounds with T cruzi growth-1. T. cruzi beta-gal in NIH3T3, GalScreen luminescence, 90 h. inhibition, % at 2.09 µM. 5,600 tested, 21% active. AID 651740;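 active means mean inhibition above about 95%, with at least 55% of replicates also reaching it, limit read from the data; inconclusive means meets just one of the two conditions; inactive means meets neither condition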;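 further: plate controls were neutral control median for no effect and positive control median for full effect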
NIH3T3 tox = cytotoxicity in mouse NIH/3T3 fibroblasts; shares compounds with T cruzi growth-1; NIH/3T3 viability, CellTiter-Glo ATP luminescence, 90 h; cytotoxicity (signal decrease), % at 8.35 µM; 5,600 tested, 14% active; AID 651742;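 active means mean signal decrease across replicates above about 35% based on untreated-well scatter, with enough replicates individually passing, limit read from the data; inconclusive means no rule stated though some were filed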;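 further: 0% = median of neutral control wells and 100% = median of positive control wells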
NIH3T3 tox 2 = kills mouse NIH/3T3 fibroblasts; AID 651744; 5,600 tested, 56% active; NIH/3T3 viability, CellTiter-Glo ATP luminescence, 90 h; shares compounds with T cruzi growth-1; inhibition, % at 24.9 µM;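 active means mean loss of cell viability signal at or above a set limit, and enough replicates individually reaching it; inconclusive means meets only the mean limit or only the replicate share; inactive means meets neither condition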;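 further: 0% = median of neutral control wells and 100% = median of positive control wells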
An asterisk follows results filed as active. This excerpt belongs to a sample that is enriched for hits.

Screening CCCNC(=O)[C@@H]1[C@@H](CO)[C@@H]2Cn3c(ccc(-c4ccc(F)cc4)c3=O)[C@@H]2N1C returned T cruzi growth-1 37 and KDM4C inh 4.
`C[C@@H]1CCCCO[C@@H](CN(C)C(=O)Nc2ccc(F)cc2)[C@@H](C)CN([C@@H](C)CO)C(=O)c2cc(NC(=O)Nc3cccc4ccccc34)ccc2O1` gave T cruzi growth-1 89 and KDM4C inh 0.
Screening CCCC#Cc1cnc2c(c1)C(=O)N([C@@H](C)CO)C[C@@H](C)[C@@H](CN(C)C(=O)c1cnccn1)O2 returned T cruzi growth-1 -85, KDM4C inh -1 and IDH1 mut inh 1.
`CCCC#Cc1ccc([C@H]2[C@@H](CO)N3CCCCN(C(=O)c4ccc5c(c4)OCO5)C[C@H]23)cc1` gave T cruzi growth-1 117*, KDM4C inh 0, T cruzi growth-2 104*, T cruzi growth-3 79, NIH3T3 tox 51* and NIH3T3 tox 2 103*.
Screening C[C@H](O)C#Cc1ccc2c(c1)O[C@@H](CN(C)C(=O)CN(C)C)[C@@H](C)CN([C@H](C)CO)S2(=O)=O returned T cruzi growth-1 -4, KDM4C inh 0 and IDH1 mut inh 0.
O=C1OCCC1Sc1nnc(-c2ccccc2[N+](=O)[O-])o1 (stereo unspecified) was read as IDH1 mut inh 0.
`C[C@@H]1CN([C@@H](C)CO)C(=O)c2cc(NC(=O)Cc3ccccc3)ccc2O[C@@H]1CN(C)S(=O)(=O)c1cn(C)cn1` gave T cruzi growth-1 71 and KDM4C inh -1.
`COc1ccccc1C#Cc1ccc([C@@H]2[C@@H](CO)N3CCCCN(C(=O)C4CCC4)C[C@H]23)cc1` gave T cruzi growth-1 88 and KDM4C inh 0.
For C[C@@H]1CN([C@@H](C)CO)C(=O)c2cc(C3=CCCCC3)cnc2O[C@H]1CN(C)C(=O)Cc1ccccc1 the results were T cruzi growth-1 inconclusive, KDM4C inh 2, IDH1 mut inh 0, T cruzi growth-2 75, T cruzi growth-3 55, NIH3T3 tox 32 and NIH3T3 tox 2 64*.
CCCC#Cc1ccc2c(c1)O[C@H](CN(C)CCC)[C@@H](C)CN([C@H](C)CO)S2(=O)=O was read as T cruzi growth-1 58, KDM4C inh 4 and IDH1 mut inh -2.
For C[C@H](CO)N1C[C@H](C)[C@H](CN(C)S(=O)(=O)c2ccc(F)cc2)OCCCC[C@H](C)Oc2ccc(N(C)C)cc2C1=O the results were T cruzi growth-1 inconclusive, KDM4C inh -1, T cruzi growth-2 96*, T cruzi growth-3 24, NIH3T3 tox -12 and NIH3T3 tox 2 -21.
`COc1ccccc1CN1[C@@H](CO)[C@@H]2c3ccccc3N(C(=O)C3CCCCC3)C[C@@H]21` gave T cruzi growth-1 52 and KDM4C inh -1.
C[C@@H]1CN([C@@H](C)CO)C(=O)Cc2cc(NC(=O)Nc3ccccc3)ccc2O[C@H]1CN(C)Cc1ccc2c(c1)OCO2 was read as T cruzi growth-1 3, KDM4C inh 4 and IDH1 mut inh 0.
`N#C[C@@H]1[C@@H](c2ccc(C#CCC3CCCC3)cc2)[C@H](CO)N1C(=O)c1ccccn1` gave T cruzi growth-1 97*, KDM4C inh 0, T cruzi growth-2 inconclusive, T cruzi growth-3 112*, NIH3T3 tox -1 and NIH3T3 tox 2 107*.
For CCNC(=O)C[C@@H]1CC[C@@H]2[C@@H](COc3ccc(NS(C)(=O)=O)cc3C(=O)N2C)O1 the results were T cruzi growth-1 -15 and KDM4C inh 0.
For C[C@H]1CN([C@@H](C)CO)C(=O)c2c(c3ccccc3n2C)-c2ccccc2CO[C@@H]1CN(C)C(=O)c1ccncc1 the results were T cruzi growth-1 -12 and KDM4C inh 1.
Screening N#Cc1cccc(-c2ccc3c(c2)[C@@H]2[C@@H](CCN2C(=O)c2ccncc2)[C@H](CO)N3)c1 returned T cruzi growth-1 62 and KDM4C inh -1.
N#C[C@H]1[C@@H](c2ccc(C#Cc3ccccc3F)cc2)[C@@H](CO)N1C(=O)C1CCCC1 was read as KDM4C inh 4.
`O=C(C[C@@H]1CC[C@@H]2[C@H](COC[C@H](O)CN2Cc2cccc(C(F)(F)F)c2)O1)NCc1ccc(Cl)cc1` gave T cruzi growth-1 82 and KDM4C inh -2.
C[C@H]1CN([C@@H](C)CO)C(=O)c2cccc(NC(=O)CCCCCC(=O)Nc3ccccc3N)c2O[C@H]1CN(C)C(=O)NC1CCCCC1 was read as KDM4C inh -1 and IDH1 mut inh 0.
COc1ccccc1CNC(=O)C[C@@H]1CC[C@@H]2[C@H](COC[C@H](O)CN2Cc2ccccc2)O1 was read as KDM4C inh -2.
Screening CC(C)NC(=O)N(C)C[C@@H]1Oc2ccc(NC(=O)Nc3ccc(F)cc3)cc2CC(=O)N([C@@H](C)CO)C[C@@H]1C returned T cruzi growth-1 24, KDM4C inh 1 and IDH1 mut inh 0.
For OC[C@H]1Nc2ccc(-c3cccc(F)c3)cc2[C@@H]2[C@H]1CCN2Cc1ccncc1 the results were T cruzi growth-1 97*, KDM4C inh 2, T cruzi growth-2 102*, T cruzi growth-3 81, NIH3T3 tox 21 and NIH3T3 tox 2 89*.
For O=C(C[C@H]1CC[C@@H]2[C@H](COC[C@@H](O)CN2Cc2cccc(C(F)(F)F)c2)O1)NCc1ccc(Cl)cc1 the results were T cruzi growth-1 178*, KDM4C inh -1, T cruzi growth-2 109*, T cruzi growth-3 24, NIH3T3 tox 47* and NIH3T3 tox 2 56*.
COc1ccc(S(=O)(=O)Nc2cccc3c2O[C@H](CN(C)Cc2ccncc2)[C@H](C)CN([C@H](C)CO)C3=O)cc1 was read as KDM4C inh 0 and IDH1 mut inh 2.
`COc1ccc(NC(=O)Nc2ccc3c(c2)C(=O)N([C@H](C)CO)C[C@H](C)[C@@H](CN(C)C(=O)Nc2cccc4ccccc24)OCCCC[C@H](C)O3)cc1` gave T cruzi growth-1 35 and KDM4C inh 0.
For O=C(CCCCCC(=O)N/N=C/c1cc(O)ccc1[N+](=O)[O-])NO the results were IDH1 mut inh 0.

Screening data (PubChem BioAssay)
